In publication PMC2587450 (International journal of cancer. Journal international du …, 2008):

Legend:
[1] = cited from earlier work
[2] = system: α1β1 integrin; details: reduced disulfide bonds, cysteines blocked with vinylpyridine; cited from earlier work
[3] = system: MV3 melanoma-induced angiogenesis; assay: MV3 tumor-induced angiogenesis in quail embryonic CAM; format: in vivo, Japanese quail (Coturnix coturnix japonica); details: MV3 on quail CAM, 20 μg daily, day 12
In short: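 Japanese quail eggs ethanol-cleaned, kept at 37°C without CO₂ to embryonic day 3, then opened and contents moved to 6-well plates at 37°C. Day 6: MV3 cells (1 × 10⁷/50 μl PBS) applied onto CAM; after 24 h growth, 20 μg test compound per 50 μl PBS daily. Tumors excised and weighed; remaining membrane slide-mounted, fractal dimension (Df) measured in square area opposite the tumor.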

[4] = system: B16F10 mouse melanoma; assay: B16F10 melanoma growth in syngeneic C57BL/6 mice; format: in vivo; details: for effect on tumor growth, i.p. route: B16F10 melanoma model
In short: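 Daily caliper volumes (width² × length × 0.52). Formalin-fixed paraffin 5-μm sections: anti-von Willebrand factor vessels counted in 10 high-power fields (400×) and averaged, blinded, 3 investigators; colorimetric TUNEL; S.D. from 5 animals.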

[5] = system: B16F10; assay: Apoptosis in B16F10 melanoma cell line; format: cell-based; details: B16F10 mouse melanoma cell line (data not shown)
[6] = system: dHMVEC; assay: dHMVEC proliferation assay; format: cell-based, human; details: BrdUrd, induced by 2% FBS or 50 ng/ml hrVEGF or vpVEGF, 2 μM obtustatin for VEGF
[7] = system: dHMVEC; assay: Apoptosis assays in dHMVEC; format: cell-based, human; details: 2 μM
In short: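 Primary adult dermal microvascular endothelial cells (passages 5–8, complete EBM-2). Annexin V: 2 μM test compound 16 h in complete EBM-2, cells detached, annexin V-FITC stained, two-colour flow cytometry within 1 h. Caspase 3: ±2 μM 16 h in complete medium, vincristine 50 μg/ml as positive control, lysates read by colorimetric ELISA at 450 nm. Morphology: 90% confluent cells, 2 μM 24 h, 2% paraformaldehyde-fixed, phase contrast 200×.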

[8] = system: MV3; assay: Apoptosis in MV3 melanoma cell line; format: cell-based; details: MV3 human melanoma cell line (data not shown)
[9] = format: in vivo, mouse; details: mice
[10] = format: in vivo, mouse; details: mice, Western blot, variety of time intervals

Compound: O=c1[nH]cc(F)c(=O)[nH]1 [5-fluorouracil (5-FU), 5-fluorouracil]
- half life time [1]: about 100 minutes

Compound: Ethylpyridylated(EP)-obtustatin [EP-obtustatin]
- change of activity against α1β1 integrin versus native obtustatin [2]: over four orders of magnitude decreasing activity
- tumor-induced angiogenesis, angiogenesis index as fractal dimension (Df) [3]: no activity

Compound: obtustatin
- effect on tumor growth, i.p. route ([4]; 2.5 mg/kg i.p. (data not shown)): no effect on tumor growth
- effect on tumor growth, i.p. route ([4]; 5 mg/kg i.p. (data not shown)): only slightly, close to no significant ratio tumor suppression
- vessel number in paraffin sections of tumor (anti-von Willebrand factor) ([4]; B16F10 melanoma, obtustatin treated animals vs control): significant reduction of vessel number
- TUNEL staining of endothelial cells in tumor sections ([4]; B16F10 melanoma, obtustatin-treated animals): positive staining of DNA strand breaks
- body weight during multiple injections ([4]; melanoma experiments in mice, 5 and 2.5 mg/kg i.v., multiple injections): did not show any changes in body weight
- apoptosis induction [5]: no apoptotic properties
- endothelial cell proliferation [6]: potent inhibitor of endothelial cell proliferation
- caspase 8, fluorescent ELISA and Western blot ([7]; 2 hours): appears to be activated
- caspase 3, colorimetric ELISA and Western blot ([7]; 16 hours (ELISA)): release of caspase 3
- annexin V binding (early apoptosis), flow cytometry ([7]; 16 hours, complete EBM-2 media): annexin V binds to the surface of dHMVEC
- cell morphology ([7]; 24 hours, complete medium with 5% FBS): typical apoptotic morphology
- apoptosis induction [8]: no apoptotic properties
- behavioral signs and body weight ([9]; single i.v. doses up to 20 mg/kg, 10 days observation): did not reveal any toxic side effects
- H&E sections of liver ([9]; single i.v., 10 mg/kg and 20 mg/kg groups, after 10 days): small areas of inflammations and necrotic patches in liver
- H&E sections of spleen ([9]; single i.v., 20 mg/kg group, after 10 days): significant necrotic patches in all animals
- H&E sections of brain, lung, kidney, liver and spleen ([9]; single i.v., all concentrations up to 7 mg/kg, after 10 days): no effects
- tumor-induced angiogenesis, angiogenesis index as fractal dimension (Df) [3]: significantly diminished
- detection in blood plasma after i.p. injection [10]: not detectable
